High-throughput results as filed in PubChem.
Shown are actives, neighbours in structure and some others; about 2.9% of the full set was active somewhere.
rRNA inh HTS – reduced GFP signal of wild-type E. coli, primary screen, bacterial rRNA inhibitor project, GFP/RFP fluorescence, OD600, single point. GFP signal change (wild-type ribosome), % (concentration not given with the values). E. coli WT GFP vs humanized-ribosome RFP mutants, 24 h; stronger effect = lower value; DMSO median 0, no signal -100. 1.6% of 350,000 active;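 active = significant combined selectivity score with lowered wild-type GFP, culture density cut under 30%, mutant RFP and density less affected; inactive = any of these conditions unmet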
Cneo AK release – Cryptococcus neoformans cell lysis inducers, primary screen, AK release luminescence, single concentration. C. neoformans lysis, adenylate kinase release luminescence, 4 h; normalised: neutral wells 0, clomiphene wells 100. lysis activity, % at 15 µM. 0.2% of 360,000 active. AID 651654, 2012;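 active = mean lysis activity across replicates of at least 80%, whatever share of replicates individually reach that level; inactive = mean lysis activity below 80%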
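Material: C. neoformans cells; Schedule: 4 h static compound exposure, 37 °C, read 1 h post-reagent; Measured by: adenylate kinase release luminescence; Read-out: signal increase indicating cell lysis; Controls: Clomiphene as positive lysis control.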
PglD inh – C. jejuni PglD acetyltransferase inhibitors, primary screen, biochemical, DTNB colorimetric, single point | UDP-N-acetylbacillosamine N-acetyltransferase PglD (Campylobacter jejuni) | purified PglD enzyme, DTNB colorimetric CoA detection | inhibition, % at 12.5 µM | 0.098% of 360,000 active | AID 602405, 2012; in the data active = inhibition above about 16%, passing the limit was not always enough
Vif inh – HIV Vif self-association inhibitors, primary screen, imaging, HEK293T, single point; 0.35% of 340,000 active; inhibition, % at 7.49 µM; HEK293T cells, Vif self-association by quenched fluorescence, 24 h; in the data active = inhibition above about 50%, passing the limit was not always enough
FGF22 binding – binders of human FGF22 protein, primary screen, FGF22 synaptogenesis inhibitor project, biophysical, thermal shift, single point; Fibroblast growth factor 22 (Homo sapiens), Q9HCT0; recombinant FGF22 thermal shift, SYPRO orange fluorescence; percent of sucrose octasulfate shift, DMSO zero; activity (Tm shift, normalised), % at 9.99 µM; 1.5% of 340,000 active; AID 651658, 2012;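 active = mean Tm shift, scaled 0 neutral to 100 positive control, at about 1.3% or above, every replicate too, limit read from the data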
Target sequence (Q9HCT0 whole entry, looked up): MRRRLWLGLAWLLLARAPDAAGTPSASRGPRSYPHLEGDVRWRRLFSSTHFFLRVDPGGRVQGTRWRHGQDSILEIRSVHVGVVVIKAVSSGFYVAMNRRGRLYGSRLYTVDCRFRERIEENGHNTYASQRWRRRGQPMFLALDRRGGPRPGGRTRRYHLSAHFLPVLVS
PGC1a acetyl inh – inhibitors of PGC1a acetylation signal, primary screen, cell-based, U2OS, AlphaScreen, inhibitor mode. 0.17% of 350,000 active. inhibition, % at 15.6 µM. AlphaScreen anti-acetyl-lysine; with virally co-expressed GCN5 acetyltransferase;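 active = every replicate shows inhibition of at least 40%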
Hits are given with their value.

How did CN1CCN(CCC(=O)N2c3ccccc3Sc3ccc(Cl)cc32)CC1 do in these assays?
rRNA inh HTS: inactive; Cneo AK release: inactive; PglD inh: inactive; Vif inh: inactive

Results for COc1ccccc1Nc1nc(C)c(C(=O)Nc2ccccc2)s1 ?
rRNA inh HTS: -32.2; Cneo AK release: inactive; PglD inh: inactive; Vif inh: inactive; PGC1a acetyl inh: inactive

Results for CN(C)C(=O)C[C@H]1CC[C@H]2[C@H](COc3ccc(NC(=O)C4CCOCC4)cc3C(=O)N2C)O1 ?
rRNA inh HTS: inactive; Cneo AK release: inactive; PglD inh: inactive; FGF22 binding: inactive; PGC1a acetyl inh: inactive

Results for Cn1c(CN2CCCC2)nc2cc(NC(=O)COc3ccc(Cl)cc3)ccc21 ?
rRNA inh HTS: inactive; Cneo AK release: inactive; PglD inh: inactive; Vif inh: inactive; FGF22 binding: inactive; PGC1a acetyl inh: 52

Results for Cc1nn(C)cc1NC(=O)C[C@H]1CC[C@@H]2[C@@H](COc3ccc(NC(=O)C4CCC4)cc3C(=O)N2C)O1 ?
rRNA inh HTS: inactive; PGC1a acetyl inh: inactive

How did CS(=O)(=O)c1ccc2nc(NC(=O)Nc3ccccc3F)sc2c1 do in these assays?
rRNA inh HTS: inactive; Cneo AK release: inactive; PglD inh: inactive; Vif inh: inactive; FGF22 binding: inactive; PGC1a acetyl inh: inactive

What do the screens show for `O=C(Cc1ccccn1)NCC[C@H]1CC[C@@H](NC(=O)CN2CCOCC2)[C@H](CO)O1`?
rRNA inh HTS: inactive; Cneo AK release: inactive; PglD inh: inactive; FGF22 binding: inactive; PGC1a acetyl inh: inactive

How did O=C(Nc1ccccc1)c1cc2n(n1)C(C(F)(F)F)CC(C1CC1)N2 (configuration not stated) do in these assays?
Vif inh: inactive; FGF22 binding: 43

Results for NS(=O)(=O)c1ccc(N/C=C/C(=O)c2ccc(Br)cc2)cc1 ?
rRNA inh HTS: inactive; Cneo AK release: inactive; PglD inh: inactive; Vif inh: inactive; FGF22 binding: inactive; PGC1a acetyl inh: inactive

What do the screens show for `Clc1ccc(-c2cc(C3CCNCC3)[nH]n2)cc1`?
rRNA inh HTS: inactive; Vif inh: inactive; FGF22 binding: 43.0; PGC1a acetyl inh: inactive

How did c1ccc(CSc2nnc(Cc3ccccn3)o2)cc1 do in these assays?
Cneo AK release: inactive; PglD inh: inactive; Vif inh: inactive

Results for Cc1ccc(/C=N/NC(=O)c2nnn(-c3nonc3N)c2CSc2ccccc2)cc1 ?
rRNA inh HTS: inactive; Vif inh: inactive; FGF22 binding: inactive

Results for C[C@@H]1CN([C@H](C)CO)C(=O)c2cccc(NC(=O)c3ccncc3)c2O[C@@H]1CN(C)C(=O)Nc1ccc(F)cc1 ?
rRNA inh HTS: inactive; Cneo AK release: inactive; PglD inh: inactive; FGF22 binding: inactive; PGC1a acetyl inh: inactive

What do the screens show for `O=C(/C=C\Nc1ccc2c(c1)OCO2)c1ccc(Cl)s1`?
rRNA inh HTS: inactive; Cneo AK release: inactive; PglD inh: inactive; Vif inh: inactive; FGF22 binding: 43; PGC1a acetyl inh: inactive

How did Cc1noc(NS(=O)(=O)c2ccc(NC(=O)/C=C/c3ccccc3)cc2)c1C do in these assays?
rRNA inh HTS: inactive; Cneo AK release: inactive; PglD inh: inactive; Vif inh: inactive; FGF22 binding: 1.4; PGC1a acetyl inh: inactive

How did COCc1cc(C)nc(OCC(=O)N/N=C/c2ccc(O)cc2O)c1C#N do in these assays?
rRNA inh HTS: inactive; Vif inh: inactive; FGF22 binding: 43.7

Results for COc1ccc(S(=O)(=O)N2CCCCN3[C@@H](CO)[C@H](c4ccc(C5=CCCC5)cc4)[C@@H]3C2)cc1 ?
rRNA inh HTS: inactive; Cneo AK release: inactive; PglD inh: inactive; FGF22 binding: inactive; PGC1a acetyl inh: inactive

What do the screens show for `CC(=O)Nc1ccc(S(=O)(=O)NCC(=O)OCC(=O)NC23CC4CC(CC(C4)C2)C3)cc1`?
Cneo AK release: inactive; PglD inh: inactive; Vif inh: 75; PGC1a acetyl inh: inactive

Results for C[C@@H]1CN([C@@H](C)CO)C(=O)c2cc(NC(=O)c3ccccc3)ccc2O[C@@H](C)CCCCO[C@H]1CN(C)C(=O)c1ccncc1 ?
rRNA inh HTS: inactive; Cneo AK release: inactive; PglD inh: inactive; FGF22 binding: inactive; PGC1a acetyl inh: inactive

How did CN(C)CCCNC(=O)[C@H]1[C@H](CO)[C@H]2Cn3c(ccc(-c4cccnc4)c3=O)[C@@H]1N2C(=O)CC1CC1 do in these assays?
rRNA inh HTS: inactive; Cneo AK release: inactive; PglD inh: inactive; FGF22 binding: inactive

What do the screens show for `CC(=O)Nc1cccc(NC(=S)Nc2ccc(F)cc2F)c1`?
rRNA inh HTS: inactive; Vif inh: inactive; FGF22 binding: 43; PGC1a acetyl inh: inactive

What do the screens show for `CCc1ccc(Nc2cnn(C34CC5CC(CC(CC(=O)O)(C5)C3)C4)c(=O)c2Cl)cc1`?
rRNA inh HTS: -27; Cneo AK release: inactive; PglD inh: inactive; Vif inh: inactive; FGF22 binding: inactive; PGC1a acetyl inh: inactive

How did O=[N+]([O-])c1cc(-c2nnc(N3CCOCC3)c3ccccc23)ccc1N1CCOCC1 do in these assays?
rRNA inh HTS: -35; Vif inh: inactive; FGF22 binding: inactive

What do the screens show for `Cc1ccc(S(=O)(=O)N(C)C[C@@H]2OCCCC[C@H](C)Oc3ccc(NC(=O)Nc4c(C)noc4C)cc3C(=O)N([C@@H](C)CO)C[C@H]2C)cc1`?
rRNA inh HTS: inactive; Cneo AK release: inactive; PglD inh: inactive; FGF22 binding: inactive; PGC1a acetyl inh: inactive

Results for Cc1cccc(OCc2nnc(SCC(=O)Nc3nccs3)o2)c1 ?
rRNA inh HTS: -40.6; Vif inh: inactive; FGF22 binding: inactive

How did O=C(C[C@@H]1CC[C@@H]2[C@H](COC[C@@H](O)CN2Cc2cc(F)ccc2F)O1)NCc1ccc(Oc2ccccc2)cc1 do in these assays?
rRNA inh HTS: inactive; Cneo AK release: inactive; PglD inh: inactive; FGF22 binding: inactive; PGC1a acetyl inh: inactive

Results for COc1cccc(S(=O)(=O)N[C@@H]2C=C[C@@H](CC(=O)NCc3ccccc3)O[C@@H]2CO)c1 ?
rRNA inh HTS: inactive; Cneo AK release: inactive; PglD inh: inactive; FGF22 binding: inactive; PGC1a acetyl inh: inactive
